Measured values as given in ChEMBL document CHEMBL1141374 (J Med Chem, 2007).

Experiments:
T47D = test: Growth inhibition in T47D cells; type: functional; conditions: Homo sapiens
SK-OV-3 = test: Growth inhibition in SKOV3 cells; type: functional; conditions: Homo sapiens
BT-549 = test: Growth inhibition in BT549 cells; type: functional; conditions: Homo sapiens
TK-10 = test: Growth inhibition in TK10 cells; type: functional; conditions: Homo sapiens
NCI-H522 = test: Growth inhibition in NCI-H522 cells; type: functional; conditions: Homo sapiens
HeLa = test: Cytotoxicity against HeLa cell line; type: cell-based; conditions: Homo sapiens
In short: (§1)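 Log-phase cells were diluted to 20 000–30 000 cells/mL, seeded, and left to attach overnight. They were then exposed to compounds at 10^–5–10^–12 M for 72 h at 37 °C in 5% CO2. Viable cells were measured by MTT, with absorbance read at 595 nm. Each compound ran in triplicate in at least three independent assays. IC50 came from nonlinear regression, and average values were reported.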

[1] = Growth inhibition in HS 578T cells; type: functional; conditions: Homo sapiens
HCT-116 = test: Cytotoxicity against HCT116 cell line; type: cell-based; conditions: Homo sapiens; in short: as §1
SF-539 = test: Growth inhibition in SF539 cells; type: functional; conditions: Homo sapiens
ZR-75-1 = test: Cytotoxicity against ZR-75-1 cell line; type: cell-based; conditions: Homo sapiens; in short: as §1
A498 = test: Growth inhibition in A498 cells; type: functional; conditions: Homo sapiens
786-0 = test: Growth inhibition in 786-0 cells; type: functional; conditions: Homo sapiens
M14 = test: Growth inhibition in M14 cells; type: functional; conditions: Homo sapiens
COLO 205 = test: Growth inhibition in COLO205 cells; type: functional; conditions: Homo sapiens
[2] = Growth inhibition in MDA-MB-231/ATCC cells; type: functional; conditions: Homo sapiens
OVCAR-4 = test: Growth inhibition in OVCAR4 cells; type: functional; conditions: Homo sapiens
UACC-62 = test: Growth inhibition in UACC62 cells; type: functional; conditions: Homo sapiens
DU-145 = test: Growth inhibition in DU145 cells; type: functional; conditions: Homo sapiens
SF-295 = test: Growth inhibition in SF295 cells; type: functional; conditions: Homo sapiens
HOP-62 = test: Growth inhibition in HOP62 cells; type: functional; conditions: Homo sapiens
SF-268 = test: Growth inhibition in SF268 cells; type: functional; conditions: Homo sapiens
MDA-MB-435 = test: Growth inhibition in MDA-MB-435 cells; type: functional; conditions: Homo sapiens
NCI/ADR-RES = test: Growth inhibition in NCI/ADR-RES cells; type: functional; conditions: Homo sapiens
UACC-257 = test: Growth inhibition in UACC257 cells; type: functional; conditions: Homo sapiens
[3] = Growth inhibition in HCC15 cells; type: functional; conditions: Homo sapiens
SNB-75 = test: Growth inhibition in SNB75 cells; type: functional; conditions: Homo sapiens
SK-MEL-5 = test: Growth inhibition in SK-MEL-5 cells; type: functional; conditions: Homo sapiens
[4] = Growth inhibition in HCC116 cells; type: functional; conditions: Homo sapiens
CAKI-1 = test: Growth inhibition in CAK1-1 cells; type: functional; conditions: Homo sapiens
SW-620 = test: Growth inhibition in SW620 cells; type: functional; conditions: Homo sapiens
NCI-H23 = test: Growth inhibition in NCI-H23 cells; type: functional; conditions: Homo sapiens
SK-MEL-28 = test: Growth inhibition in SK-MEL-28 cells; type: functional; conditions: Homo sapiens
ACHN = test: Growth inhibition in ACHN cells; type: functional; conditions: Homo sapiens
NCI-H226 = test: Growth inhibition in NCI-H226 cells; type: functional; conditions: Homo sapiens
KM12 = test: Growth inhibition in KM12 cells; type: functional; conditions: Homo sapiens
HL-60 = test: Growth inhibition in HL60 cells; type: functional; conditions: Homo sapiens
SN12C = test: Growth inhibition in SN12C cells; type: functional; conditions: Homo sapiens
OVCAR-3 = test: Growth inhibition in OVCAR-3 cells; type: functional; conditions: Homo sapiens
NCI-H460 = test: Growth inhibition in NCI-H460 cells; type: functional; conditions: Homo sapiens
HCC 2998 = test: Growth inhibition in HCC2998 cells; type: functional; conditions: Homo sapiens
SK-MEL-2 = test: Growth inhibition in SK-MEL-2 cells; type: functional; conditions: Homo sapiens
PC-3 = test: Growth inhibition in PC3 cells; type: functional; conditions: Homo sapiens
HOP-92 = test: Growth inhibition in HOP92 cells; type: functional; conditions: Homo sapiens
OVCAR-5 = test: Growth inhibition in OVCAR5 cells; type: functional; conditions: Homo sapiens
HT-29 = test: Growth inhibition in HT29 cells; type: functional; conditions: Homo sapiens
LOX IMVI = test: Growth inhibition in LOX IMVI cells; type: functional; conditions: Homo sapiens
RXF 393 = test: Growth inhibition in RXF393 cells; type: functional; conditions: Homo sapiens
[5] = Cytotoxicity against P-glycoprotein-overexpressing KB-V1 cell line; type: cell-based; conditions: Homo sapiens; in short: as §1
Tubulin = test: Inhibition of tubulin polymerization; type: protein-complex assay, Homo sapiens
In short: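 Kit-based assay run per the manufacturer's instructions. Tubulin (>99% pure, 3 mg/mL) in G-PEM buffer, in a prewarmed plate with compound at 0.03–30 μM. OD340 nm read every 60 s at 37 °C for 1 h.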

MCF7 = test: Growth inhibition in MCF7 cells; type: functional; conditions: Homo sapiens
K562 = test: Growth inhibition in K562 cells; type: functional; conditions: Homo sapiens
OVCAR-8 = test: Growth inhibition in OVCAR8 cells; type: functional; conditions: Homo sapiens
[6] = Cytotoxicity against KB-3-1 cell line; type: cell-based; conditions: Homo sapiens; in short: as §1
CCRF-CEM = test: Growth inhibition in CCRF-CEM cells; type: functional; conditions: Homo sapiens
A549 = test: Growth inhibition in A549 cells; type: functional; conditions: Homo sapiens
UO-31 = test: Growth inhibition in UO31 cells; type: functional; conditions: Homo sapiens
U-251 = test: Growth inhibition in U251cells; type: functional; conditions: Homo sapiens
IGROV-1 = test: Growth inhibition in IGROV1 cells; type: functional; conditions: Homo sapiens
SNB-19 = test: Growth inhibition in SNB19 cells; type: functional; conditions: Homo sapiens
NCI-H322M = test: Growth inhibition in NCI-H322M cells; type: functional; conditions: Homo sapiens

`COc1ccc(-n2cnnc2-c2cc(OC)c(OC)c(OC)c2)cc1O` showed a GI50 (T47D) of 269 nM, a GI50 (SK-OV-3) of 316 nM and a GI50 (BT-549) of 3630 nM. For the same compound, the GI50 (TK-10) was 7410 nM, the GI50 (NCI-H522) was 263 nM and the IC50 (HeLa) was 25 nM. For the same compound, the GI50 [1] was 363 nM, the IC50 (HCT-116) was 88.9 nM and the GI50 (SF-539) was 372 nM. It also gave an IC50 (ZR-75-1) of 141 nM, a GI50 (A498) of 417 nM and a GI50 (786-0) of 501 nM. The GI50 (M14) was 295 nM, the GI50 (COLO 205) was 1170 nM and the GI50 [2] was 977 nM. For the same compound, the GI50 (OVCAR-4) was 417 nM, the GI50 (UACC-62) was 407 nM and the GI50 (DU-145) was 661 nM. It also gave a GI50 (SF-295) of 302 nM, a GI50 (HOP-62) of 490 nM and a GI50 (SF-268) of 257 nM. It also gave a GI50 (MDA-MB-435) of 24.6 nM, a GI50 (NCI/ADR-RES) of 1550 nM and a GI50 (UACC-257) of over 100000 nM. For the same compound, the GI50 [3] was 631 nM, the GI50 (SNB-75) was 251 nM and the GI50 (SK-MEL-5) was 288 nM. The GI50 [4] was 398 nM, the GI50 (CAKI-1) was 708 nM and the GI50 (SW-620) was 380 nM. The GI50 (NCI-H23) was 4270 nM, the GI50 (SK-MEL-28) was 427 nM and the GI50 (ACHN) was 417 nM. The GI50 (NCI-H226) was over 100000 nM, the GI50 (KM12) was 141 nM and the GI50 (HL-60) was 389 nM. The GI50 (SN12C) was 603 nM, the GI50 (OVCAR-3) was 195 nM and the GI50 (NCI-H460) was 407 nM. It also gave a GI50 (HCC 2998) of 933 nM, a GI50 (SK-MEL-2) of 724 nM and a GI50 (PC-3) of 288 nM. For the same compound, the GI50 (HOP-92) was 617 nM, the GI50 (OVCAR-5) was 1950 nM and the GI50 (HT-29) was 2880 nM. The GI50 (LOX IMVI) was 550 nM, the GI50 (RXF 393) was 309 nM and the IC50 [5] was 544 nM. The IC50 (Tubulin) was 6000 nM, the GI50 (MCF7) was 617 nM and the GI50 (K562) was 209 nM. The GI50 (OVCAR-8) was 977 nM, the IC50 [6] was 57.3 nM and the GI50 (CCRF-CEM) was 295 nM. It also gave a GI50 (A549) of 1000 nM, a GI50 (UO-31) of 501 nM and a GI50 (U-251) of 407 nM. The GI50 (IGROV-1) was 447 nM, the GI50 (SNB-19) was 407 nM and the GI50 (NCI-H322M) was 91200 nM.
